Values after ≈ are worked out from the molar mass of the structure shown. Active and inactive are the calls of the source. No cut-off for these calls is given here.
Key:
[1] = Toxicity in NSG mouse assessed as body weight loss at 10 to 50 mg/kg, ip administered for 7 days; assay type: organism-based; settings: in vivo, dose 10-50 mg/kg, time 7 day
[2] = Toxicity in NSG mouse at 20 mg/kg, ip administered daily for 7 days; assay type: organism-based; settings: in vivo, time 7 day
[3] = Solubility of compound at pH 7.4; assay type: physicochemical; settings: buffer
[4] = Half life in mouse plasma at 20 mg/kg, ip; assay type: ADME, organism-based; settings: in vivo, 20 mg/kg
[5] = Stability in human liver microsomes assessed as half life; assay type: ADME, Microsome
[6] = Stability in mouse liver microsomes assessed as half life; assay type: ADME, Microsome
[7] = test system: EBC-1; assay: Cytotoxicity against human EBC-1 cells assessed as reduction in cell viability preincubated with compound and pro-HGF for 24 hrs followed by JNJ-38877605 addition and measured after 48 hrs by CellTiter-Glo assay; assay type: functional, cell-based; settings: time 72.0 hrs
In short: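 EBC-1 cells pre-incubated 24 h with pro-HGF (100 ng/ml) with or without compound (1 µM), then given MET kinase inhibitor JNJ-38877605 (25 nM). Viability read by CellTiter-Glo after 48 h. Means±S.E.M., n=3; one-way ANOVA with Dunnett's test.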

[8] = Plasma protein binding in mouse assessed as unbound fraction; assay type: ADME, cell-free
[9] = test system: HCC827; assay: Inhibition of pro-HGF stimulated wound healing in human HCC827 cells preincubated for 30 mins followed by pro-HGF stimulation and measured after 24 hrs by crystal violet staining based assay; assay type: functional, cell-based
In short: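 HCC827 monolayers grown to confluence, serum-starved overnight, then scratched. Cells were pre-incubated 30 min with inhibitor (10 µM) and stimulated with HGF or pro-HGF for 24 h. Wells stained with crystal violet to score closure. n=3; one-way ANOVA versus pro-HGF alone.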

[10] = biological target: T1, Suppressor of tumorigenicity 14 protein (Homo sapiens, UniProt Q9Y5Y6); assay: Inhibition of recombinant human N-terminal met-His6-tagged matriptase catalytic domain (Gly596 to Val855 residues) expressed in Escherichia coli using Boc-QAR-AMC as substrate preincubated for 30 mins followed by substrate addition by fluorescence based assay
T1 sequence (Q9Y5Y6 whole entry): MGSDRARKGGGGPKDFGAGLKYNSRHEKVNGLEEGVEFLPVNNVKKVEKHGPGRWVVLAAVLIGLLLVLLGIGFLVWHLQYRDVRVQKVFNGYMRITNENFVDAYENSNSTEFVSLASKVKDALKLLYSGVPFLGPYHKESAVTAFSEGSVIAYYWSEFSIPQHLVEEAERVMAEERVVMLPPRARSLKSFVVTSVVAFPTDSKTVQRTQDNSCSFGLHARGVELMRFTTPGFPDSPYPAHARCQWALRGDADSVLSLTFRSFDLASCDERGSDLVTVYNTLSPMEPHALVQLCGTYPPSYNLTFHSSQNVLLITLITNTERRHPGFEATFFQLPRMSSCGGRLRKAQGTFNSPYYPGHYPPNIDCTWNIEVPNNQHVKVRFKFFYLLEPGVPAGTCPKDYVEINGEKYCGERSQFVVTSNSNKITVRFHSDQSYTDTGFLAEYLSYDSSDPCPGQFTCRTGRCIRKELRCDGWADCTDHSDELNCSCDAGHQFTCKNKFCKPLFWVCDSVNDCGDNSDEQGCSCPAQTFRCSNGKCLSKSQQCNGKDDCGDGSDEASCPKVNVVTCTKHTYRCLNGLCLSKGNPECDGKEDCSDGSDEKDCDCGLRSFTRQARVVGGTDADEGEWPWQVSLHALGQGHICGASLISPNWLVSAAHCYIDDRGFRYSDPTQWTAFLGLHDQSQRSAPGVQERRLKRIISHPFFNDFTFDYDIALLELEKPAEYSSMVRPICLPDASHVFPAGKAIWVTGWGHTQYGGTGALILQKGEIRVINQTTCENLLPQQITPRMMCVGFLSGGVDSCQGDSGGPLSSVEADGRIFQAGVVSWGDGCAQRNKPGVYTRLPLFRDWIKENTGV
In short: (§1)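 Inhibitor in 11-point serial dilution (0-20 µM final, 2% DMSO) pre-incubated 30 min at room temperature with enzyme in TNC buffer (25 mM Tris, 150 mM NaCl, 5 mM CaCl2, 0.01% Triton X-100, pH 8). […] Hepsin activated beforehand 24 h at 37°C. Fluorescence ex 380/em 460 nm kinetic; four-parameter fit of velocities; mean of three experiments.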

[11] = test system: NCI-H596; assay: Antitumor activity against human NCI-H596 cells xenografted in hHGF knock in NSG mouse assessed as tumor growth inhibition at 20 mg/kg, ip administered daily for 14 to 16 days; assay type: functional, organism-based; settings: time 14-16 day
[12] = Stability in mouse plasma assessed as half life; assay type: ADME, cell-free
[13] = test system: HCC827; assay: Cytotoxicity against human HCC827 cells assessed as reduction in cell viability at 0.1 to 1 uM after 72 hrs by crystal violet staining based assay; settings: dose 0.1-1 µM
[14] = Acute toxicity in NSG mouse at 10 to 50 mg/kg, ip administered for 7 days; assay type: organism-based; settings: in vivo, dose 10-50 mg/kg, time 7 day
[15] = biological target: T2, Serine protease hepsin (Homo sapiens, UniProt P05981); assay: Inhibition of recombinant human C-terminal 10-His tagged hepsin (Arg45 to Leu417) expressed in mouse myeloma cells mediated pro-HGF activation preincubated for 30 mins followed by pro-HGF addition and measured after 1 hr by immunoblotting analysis
In short: (§2)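 Recombinant pro-HGF (10 ng) incubated one hour with matriptase (1 nM), hepsin (10 nM) or HGFA (5 nM), with or without inhibitor. Processing detected by immunoblot with a polyclonal antibody recognizing pro-HGF and the HGF alpha and beta chains; active HGF served as positive control.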

[16] = biological target: T2, Serine protease hepsin; assay: Inhibition of recombinant human C-terminal 10-His tagged hepsin (Arg45 to Leu417) expressed in mouse myeloma cells using Boc-QAR-AMC as substrate preincubated for 30 mins followed by substrate addition by fluorescence based assay; assay type: single protein; in short: as §1
[17] = test system: HCC827; assay: Cytotoxicity against human HCC827 cells assessed as reduction in cell viability at 0.1 to 1 uM after 72 hrs in presence of pro-HGF by crystal violet staining based assay; settings: dose 0.1-1 µM
[18] = Toxicity in hHGF knock in NSG mouse xenografted with human NCI-H596 cells at 20 mg/kg, ip administered daily for 14 to 16 days; assay type: organism-based; settings: in vivo, time 14-16 day
[19] = biological target: T3, Suppressor of tumorigenicity 14 protein (Homo sapiens) (UniProt Q9Y5Y6); assay: Inhibition of recombinant human N-terminal met-His6-tagged matriptase catalytic domain (Gly596 to Val855 residues) expressed in Escherichia coli mediated pro-HGF activation preincubated for 30 mins followed by pro-HGF addition and measured after 1 hr by immunoblotting analysis; in short: as §2
T3 sequence (whole entry): T1 sequence (Q9Y5Y6 whole entry)

[20] = biological target: T4, Hepatocyte growth factor activator serine protease (Homo sapiens) (UniProt Q04756); assay: Inhibition of recombinant human HGFA serine protease domain mediated pro-HGF activation preincubated for 30 mins followed by pro-HGF addition and measured after 1 hr by immunoblotting analysis; in short: as §2
T4 sequence (whole entry): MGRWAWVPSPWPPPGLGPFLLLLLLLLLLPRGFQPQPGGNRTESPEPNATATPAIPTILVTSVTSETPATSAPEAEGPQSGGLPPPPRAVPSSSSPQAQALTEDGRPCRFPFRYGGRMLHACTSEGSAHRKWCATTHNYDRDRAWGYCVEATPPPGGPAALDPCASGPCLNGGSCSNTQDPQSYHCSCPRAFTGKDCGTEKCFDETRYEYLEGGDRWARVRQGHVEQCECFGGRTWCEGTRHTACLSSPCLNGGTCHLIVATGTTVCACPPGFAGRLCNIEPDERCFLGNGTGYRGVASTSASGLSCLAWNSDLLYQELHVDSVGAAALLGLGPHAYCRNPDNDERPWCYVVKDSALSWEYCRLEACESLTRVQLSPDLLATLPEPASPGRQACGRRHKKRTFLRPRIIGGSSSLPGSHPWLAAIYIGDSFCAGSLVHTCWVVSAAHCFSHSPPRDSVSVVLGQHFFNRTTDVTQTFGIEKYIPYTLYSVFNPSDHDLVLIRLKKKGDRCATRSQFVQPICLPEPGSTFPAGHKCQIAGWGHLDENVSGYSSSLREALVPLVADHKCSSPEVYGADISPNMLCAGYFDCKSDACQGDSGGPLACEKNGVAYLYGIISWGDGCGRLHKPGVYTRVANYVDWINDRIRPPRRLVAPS

[21] = Stability in human plasma assessed as half life; assay type: ADME, cell-free

T2 sequence (P05981 1-162 limits assumed): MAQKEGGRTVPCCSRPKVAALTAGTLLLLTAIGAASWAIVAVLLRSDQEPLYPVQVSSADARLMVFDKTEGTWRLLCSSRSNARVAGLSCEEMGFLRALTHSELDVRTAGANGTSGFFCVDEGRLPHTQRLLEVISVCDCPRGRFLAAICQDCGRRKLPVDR
T2 sequence (P05981 163-417 limits assumed): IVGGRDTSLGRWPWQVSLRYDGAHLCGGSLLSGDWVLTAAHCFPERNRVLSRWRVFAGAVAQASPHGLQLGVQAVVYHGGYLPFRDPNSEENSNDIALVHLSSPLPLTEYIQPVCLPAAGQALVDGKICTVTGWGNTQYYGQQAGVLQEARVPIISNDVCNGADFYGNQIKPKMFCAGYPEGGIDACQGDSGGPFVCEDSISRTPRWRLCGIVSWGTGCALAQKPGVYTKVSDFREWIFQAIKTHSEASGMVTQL

**Q.** Which Activity [1] does the source give for `CC(=O)N[C@H]1CC(=O)NCCCC[C@@H](C(=O)N[C@@H](CCCNC(=N)N)C(=O)c2nc3ccccc3s2)NC(=O)[C@H](CC(C)C)NC1=O` here?
**A.** Non-Toxic

**Q.** And the Activity [2]?
**A.** Non-Toxic

**Q.** What about the solubility [3] of the same compound?
**A.** 11 µM (≈ 7.39 µg/mL)

**Q.** And the t1/2 [4]?
**A.** 8.7 h

**Q.** And the t1/2 [5]?
**A.** > 2.42 h

**Q.** And the t1/2 [6]?
**A.** > 2.42 h

**Q.** And the Activity [7]?
**A.** Active

**Q.** And the fraction unbound [8]?
**A.** 0.286

**Q.** And the inhibition [9]?
**A.** Active

**Q.** And the IC50 [10]?
**A.** 2.2 nM

**Q.** And the Activity [11]?
**A.** Active

**Q.** What about the t1/2 [12] of the same compound?
**A.** 3.7 h

**Q.** What about the Activity [13] of the same compound?
**A.** inactive

**Q.** And the Activity [14]?
**A.** Non-Toxic

**Q.** What about the inhibition [15] of the same compound?
**A.** Active

**Q.** And the IC50 [16]?
**A.** 11 nM

**Q.** What about the Activity [17] of the same compound?
**A.** Active

**Q.** And the Activity [18]?
**A.** Non-Toxic

**Q.** And the inhibition [19]?
**A.** Active

**Q.** And the inhibition [20]?
**A.** inactive

**Q.** And the t1/2 [21]?
**A.** > 4.82 h

From ChEMBL document CHEMBL5030567, “Macrocyclic Inhibitors of HGF-Activating Serine Proteases Overcome Resistance to Receptor Tyrosine Kinase Inhibitors and Block Lung Cancer Progression” (J Med Chem, 2021)
